Assay results published in ChEMBL document CHEMBL1949638, “4'-bromo-5,6,7-trimethoxyflavone represses lipopolysaccharide-induced iNOS and COX-2 expressions by suppressing the NF-κB signaling pathway in RAW 264.7 macrophages” (Bioorg Med Chem Lett, 2012).
Active and inactive are the calls of the source. The rule behind the calls is not given here.

How the values were obtained:
RAW264.7 [1] = assay: Cytotoxicity against mouse RAW264.7 cells; format: cell-based
RAW264.7 [2] = assay: Antiinflammatory activity against mouse RAW264.7 cells assessed as inhibition of LPS-induced NO production at 25 uM preincubated for 1 hr before LPS challenge measured after 24 hrs by Griess method; format: functional
Outline: (§1)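 Pretreatment with test agent for 1 h, then LPS 1 μg/ml for 24 h; nitrite in culture medium measured by Griess assay. IC50 derived; means ± SDs of three independent experiments. L-NIL 10 μM served as reference NO inhibitor.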

RAW264.7 [3] = assay: Antiinflammatory activity against mouse RAW264.7 cells assessed as inhibition of LPS-induced PGE2 production at 25 uM by EIA; format: functional
RAW264.7 [4] = assay: Cytotoxicity against mouse LPS-stimulated RAW264.7 cells assessed as effect on cell viability up to 50 uM after 24 hrs; format: cell-based; details: raw264.7, 24 h
Outline: (§2)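 RAW 264.7 viability checked after 24 h exposure to compounds up to 50 µM, with and without LPS.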

RAW264.7 [5] = assay: Cytotoxicity against mouse RAW264.7 cells assessed as effect on cell viability up to 50 uM after 24 hrs; format: cell-based; details: raw264.7, 24 h; outline: as §2
RAW264.7 [6] = assay: Antiinflammatory activity against mouse RAW264.7 cells assessed as inhibition of LPS-induced NO production at <16.73 uM preincubated for 1 hr before LPS challenge measured after 24 hrs by Griess method; format: functional, cell-based
RAW264.7 [7] = assay: Inhibition of NF-kappaB in mouse RAW264.7 cells assessed as suppression of LPS-induced iNOS mRNA level at 6.25 to 25 uM after 4 hrs by quantitative RT-PCR analysis; format: cell-based
Outline: (§3)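 Total RNA taken from cells exposed to LPS 1 μg/ml with or without 6.25, 12.5 or 25 μM compound for 4 h. Steady-state iNOS and COX-2 mRNA measured by qRT-PCR and expressed as a ratio to β-actin. Means ± SDs, n=3 independent experiments. ANOVA with Dunnett's test.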

RAW264.7 [8] = assay: Inhibition of NF-kappaB in mouse RAW264.7 cells assessed as suppression of LPS-induced COX2 mRNA level at 6.25 to 25 uM after 4 hrs by quantitative RT-PCR analysis; format: cell-based; outline: as §3
RAW264.7 [9] = assay: Inhibition of NF-kappaB in mouse RAW264.7 cells co-transfected with piNOS-luc reporter with pRL-TK-luc assessed as inhibition of LPS-induced iNOS expression pretreated for 1 hr before LPS challenge by luciferase assay; format: cell-based
Outline: (§4)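 Cells transiently co-transfected with the piNOS-luc or pCOX-2-luc reporter plus pRL-TK-luc, then pretreated 1 h with 6.25, 12.5 or 25 μM before LPS. Luciferase activity read on a luminometer. Means ± SDs of three independent experiments.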

RAW264.7 [10] = assay: Inhibition of NF-kappaB in mouse RAW264.7 cells co-transfected with pCOX-2-luc reporter with pRL-TK-luc assessed as inhibition of LPS-induced COX2 expression pretreated for 1 hr before LPS challenge by luciferase assay; format: cell-based; outline: as §4
RAW264.7 [11] = assay: Inhibition of NF-kappaB in mouse RAW264.7 cells assessed as reduction of LPS-induced TNFalpha release at 6.25 to 25 uM pretreated for 1 hr before LPS challenge and measured after 24 hrs post LPS challenge by EIA; format: cell-based
Outline: (§5)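 Compound at 6.25, 12.5 or 25 μM given 1 h ahead of LPS 1 μg/ml, then 24 h incubation. TNF-α, IL-6 and IL-1β in culture medium quantified by EIA kits. Means ± SDs of three independent experiments.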

RAW264.7 [12] = assay: Inhibition of NF-kappaB in mouse RAW264.7 cells assessed as reduction of LPS-induced IL6 release at 6.25 to 25 uM pretreated for 1 hr before LPS challenge and measured after 24 hrs post LPS challenge by EIA; format: cell-based; outline: as §5
RAW264.7 [13] = assay: Inhibition of NF-kappaB in mouse RAW264.7 cells assessed as reduction of LPS-induced IL1beta release at 6.25 to 25 uM pretreated for 1 hr before LPS challenge and measured after 24 hrs post LPS challenge by EIA; format: cell-based; outline: as §5
RAW264.7 [14] = assay: Inhibition of NF-kappaB in mouse RAW264.7 cells assessed as reduction of LPS-induced TNFalpha mRNA expression at 6.25 to 25 uM after 4 hrs by quantitative RT-PCR analysis; format: cell-based
Outline: (§6)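 RNA prepared after 4 h of LPS 1 μg/ml stimulation with or without 6.25–25 μM compound. TNF-α, IL-6 and IL-1β transcripts quantified by qRT-PCR and normalised to β-actin. Three independent experiments.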

RAW264.7 [15] = assay: Inhibition of NF-kappaB in mouse RAW264.7 cells assessed as reduction of LPS-induced IL6 mRNA expression at 6.25 to 25 uM after 4 hrs by quantitative RT-PCR analysis; format: cell-based; outline: as §6
RAW264.7 [16] = assay: Inhibition of NF-kappaB in mouse RAW264.7 cells assessed as reduction of LPS-induced IL1beta mRNA expression at 6.25 to 25 uM after 4 hrs by quantitative RT-PCR analysis; format: cell-based; outline: as §6
RAW264.7 [17] = assay: Inhibition of NF-kappaB activation in mouse LPS-stimulated RAW264.7 cells co-transfected with pNF-KappaB-luc reporter and pRL-TK-luc pretreated for 1 hr before LPS challenge measured after 1 hr post challenge by luciferase assay; format: cell-based
Outline: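 Cells co-transfected with pNF-κB-luc and pRL-TK-luc, pretreated 1 h with 6.25, 12.5 or 25 μM, then given LPS 1 μg/ml for another 1 h. Luciferase activity measured by luminometer. Three independent experiments.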

RAW264.7 [18] = assay: Inhibition of NF-kappaB activation in LPS-stimulated mouse RAW264.7 cells assessed as blockage of IkappaBalpha phosphorylation pretreated at 6.25 to 25 uM for 1 hr before LPS challenge measured after 15 to 60 mins post challenge by Western blotting; format: cell-based
Outline: (§7)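 Pretreatment 1 h at 6.25, 12.5 or 25 μM, then LPS 1 μg/ml for 15 min or 1 h. Cytosolic extracts immunoblotted for phospho-IκBα and IκBα, with β-actin as loading control. Blots representative of three experiments.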

RAW264.7 [19] = assay: Inhibition of NF-kappaB activation in LPS-stimulated mouse RAW264.7 cells assessed as blockage of IkappaBalpha degradation pretreated at 6.25 to 25 uM for 1 hr before LPS challenge measured after 15 to 60 mins post challenge by Western blotting; format: cell-based; outline: as §7
RAW264.7 [20] = assay: Antiinflammatory activity against mouse RAW264.7 cells assessed as inhibition of LPS-induced NO production preincubated for 1 hr before LPS challenge measured after 24 hrs by Griess method; format: functional, cell-based; outline: as §1
RAW264.7 [21] = assay: Antiinflammatory activity against mouse RAW264.7 cells assessed as inhibition of LPS-induced PGE2 production by EIA; format: functional, cell-based
[22] = system: Peritoneal macrophage cell; assay: Antiinflammatory activity against thioglycolate-stimulated C57BL/6 mouse peritoneal macrophages assessed as inhibition of LPS-induced NO production preincubated for 1 hr before LPS challenge measured after 24 hrs by Griess method; format: functional, cell-based
Outline: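 Peritoneal macrophages harvested from thioglycolate-injected C57BL/6 mice. Test agent 6.25, 12.5 or 25 μM added 1 h before LPS 1 μg/ml, with 24 h incubation. NO in the medium measured by Griess assay. Three independent experiments, means ± SDs.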

[23] = system: Peritoneal macrophage cell; assay: Antiinflammatory activity against thioglycolate-stimulated C57BL/6 mouse peritoneal macrophages assessed as inhibition of LPS-induced PGE2 production by EIA; format: functional, cell-based
RAW264.7 [24] = assay: Inhibition of NF-kappaB in mouse RAW264.7 cells assessed as inhibition of LPS-induced iNOS expression preincubated 1 hr before LPS challenge measured after 24 hrs by Western blot analysis; format: cell-based
Outline: (§8)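 1 h pretreatment at 6.25, 12.5 or 25 μM, then LPS 1 μg/ml for 24 h. Controls had neither LPS nor compound. 30 μg total protein run on SDS–PAGE, blotted to nitrocellulose, probed with iNOS- and COX-2-specific antibodies. Blots representative of three experiments.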

RAW264.7 [25] = assay: Inhibition of NF-kappaB in mouse RAW264.7 cells assessed as inhibition of LPS-induced expression of COX2 preincubated 1 hr before LPS challenge measured after 24 hrs by Western blot analysis; format: cell-based; outline: as §8
[26] = target: Transcription factor p65 (Mus musculus) (UniProt Q04207); assay: Inhibition of NF-kappaB p65 subunit nuclear translocation in LPS-induced mouse RAW264.7 cells pretreated for 1 hr before LPS challenge measured after 15 min or 1 hr post challenge by Western blot analysis
Transcription factor p65 (Mus musculus), sequence (Q04207 whole entry): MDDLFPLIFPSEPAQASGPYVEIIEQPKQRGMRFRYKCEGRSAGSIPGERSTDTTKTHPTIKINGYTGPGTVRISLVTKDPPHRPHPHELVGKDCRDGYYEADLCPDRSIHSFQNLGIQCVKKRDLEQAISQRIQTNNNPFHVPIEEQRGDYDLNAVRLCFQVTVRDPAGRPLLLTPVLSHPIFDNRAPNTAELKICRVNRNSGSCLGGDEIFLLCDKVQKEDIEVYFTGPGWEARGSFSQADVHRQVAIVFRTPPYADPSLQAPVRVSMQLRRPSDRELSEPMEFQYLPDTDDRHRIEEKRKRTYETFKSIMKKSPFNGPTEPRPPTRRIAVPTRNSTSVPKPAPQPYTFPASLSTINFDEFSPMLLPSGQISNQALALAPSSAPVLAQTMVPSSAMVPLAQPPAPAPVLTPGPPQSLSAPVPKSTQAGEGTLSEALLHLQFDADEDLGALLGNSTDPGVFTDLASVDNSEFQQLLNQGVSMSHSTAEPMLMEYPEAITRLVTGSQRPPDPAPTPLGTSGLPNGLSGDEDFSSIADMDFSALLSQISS

## O=c1cc(-c2ccc([N+](=O)[O-])cc2)oc2cc(O)c(O)c(O)c12
RAW264.7 [1]
  IC50: > 100 µM
RAW264.7 [2]
  inhibition at 25 µM: 7.65%
RAW264.7 [3]
  inhibition at 25 µM: 29.9%
RAW264.7 [4]
  Activity: Non-toxic
RAW264.7 [5]
  Activity: Non-toxic

## COc1c(O)cc2oc(-c3ccccc3)cc(=O)c2c1O [OROXYLIN A]
RAW264.7 [6]
  Activity: inactive
RAW264.7 [1]
  IC50: 16.7 µM
RAW264.7 [2]
  inhibition at 25 µM: 12.4%

## O=c1cc(-c2ccc(Br)cc2)oc2cc(O)c(O)c(O)c12
RAW264.7 [1]
  IC50: 57.1 µM
RAW264.7 [2]
  inhibition at 25 µM: 27%
RAW264.7 [3]
  inhibition at 25 µM: 29.9%
RAW264.7 [4]
  Activity: Non-toxic
RAW264.7 [5]
  Activity: Non-toxic

## COc1cc2oc(-c3ccc(N)cc3)cc(=O)c2c(OC)c1OC
RAW264.7 [1]
  IC50: > 100 µM
RAW264.7 [2]
  inhibition at 25 µM: 23.1%
RAW264.7 [3]
  inhibition at 25 µM: 69.5%
RAW264.7 [4]
  Activity: Non-toxic
RAW264.7 [5]
  Activity: Non-toxic

## COc1cc2oc(-c3ccc([N+](=O)[O-])cc3)cc(=O)c2c(OC)c1OC
RAW264.7 [1]
  IC50: > 100 µM
RAW264.7 [2]
  inhibition at 25 µM: 17.4%
RAW264.7 [3]
  inhibition at 25 µM: 84.4%
RAW264.7 [4]
  Activity: Non-toxic
RAW264.7 [5]
  Activity: Non-toxic

## COc1cc2oc(-c3ccccc3)cc(=O)c2c(OC)c1OC [BAICALEIN TRIMETHYL ETHER]
RAW264.7 [1]
  IC50: > 100 µM
RAW264.7 [2]
  inhibition at 25 µM: 12.1%
RAW264.7 [3]
  inhibition at 25 µM: 42.2%
RAW264.7 [4]
  Activity: Non-toxic
RAW264.7 [5]
  Activity: Non-toxic

## Nc1ccc(-c2cc(=O)c3c(O)c(O)c(O)cc3o2)cc1
RAW264.7 [1]
  IC50: 94.1 µM
RAW264.7 [2]
  inhibition at 25 µM: 6.98%
RAW264.7 [3]
  inhibition at 25 µM: 83.1%
RAW264.7 [4]
  Activity: Non-toxic
RAW264.7 [5]
  Activity: Non-toxic

## O=c1cc(-c2ccccc2)oc2cc(O)c(O)c(O)c12 [BAICALEIN]
RAW264.7 [1]
  IC50: > 100 µM
RAW264.7 [2]
  inhibition at 25 µM: 11.1%
RAW264.7 [3]
  inhibition at 25 µM: 60.9%

## COc1cc2oc(-c3ccc(Br)cc3)cc(=O)c2c(OC)c1OC
RAW264.7 [7]
  inhibition: Active
RAW264.7 [8]
  inhibition: Active
RAW264.7 [9]
  inhibition: Dose-dependent effect
RAW264.7 [10]
  inhibition: Dose-dependent effect
RAW264.7 [11]
  inhibition: Active
RAW264.7 [12]
  inhibition: Active
RAW264.7 [13]
  inhibition: Active
RAW264.7 [14]
  inhibition: Active
RAW264.7 [15]
  inhibition: Active
RAW264.7 [16]
  inhibition: Active
RAW264.7 [17]
  inhibition: Dose-dependent effect
RAW264.7 [18]
  inhibition: Active
RAW264.7 [19]
  inhibition: Active
RAW264.7 [1]
  IC50: 69.9 µM
RAW264.7 [2]
  inhibition at 25 µM: 89.6%
RAW264.7 [3]
  inhibition at 25 µM: 89.6%
RAW264.7 [20]
  IC50: 14.2 µM
  inhibition: Dose-dependent effect
RAW264.7 [21]
  IC50: 11 µM
  inhibition: Dose-dependent effect
RAW264.7 [4]
  Activity: Non-toxic
RAW264.7 [5]
  Activity: Non-toxic
[22]
  inhibition: Dose-dependent effect
[23]
  inhibition: Dose-dependent effect
RAW264.7 [24]
  inhibition: Dose-dependent effect
RAW264.7 [25]
  inhibition: Dose-dependent effect
[26]
  inhibition: Dose-dependent effect
